Measurements taken from ChEMBL document CHEMBL5647693, “Molecular basis underlying resistance to Mps1/TTK inhibitors” (Oncogene, 2016).
Calls of active or inactive are those of the source. The calls are words filed in the database; no cut-off is given here.

What was measured:
[1] = system: HeLa; test: cells; assay type: functional, cell-based; conditions: Homo sapiens, 120 h
[2] = system: HeLa; test: Induction of mitotic arrest in human HeLa cells harboring Mps1 C604Y mutant assessed as initiating anaphase at 200 nM and measured after nuclear envelope breakdown; assay type: functional, cell-based
[3] = system: HeLa; test: Induction of mitotic arrest in human HeLa cells harboring Mps1 C604F mutant assessed as initiating anaphase at 200 nM and measured after nuclear envelope breakdown; assay type: functional, cell-based
[4] = system: DLD-1; test: Antiproliferative activity against human DLD-1 cells harboring Mps1 S611R mutant assessed as change in Mps1 expression level by Western blot analysis; assay type: functional, cell-based
Procedure, shortened: (§1)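 Lysis in Tris/HCl pH 7.5 with 150 mM NaCl, 1% Triton X-100, DTT, EDTA, phosphatase and protease inhibitors. SDS-PAGE, transfer to nitrocellulose, block in 4% BSA 0.5 h at room temperature, primary antibody (Mps1-NT) overnight at 4 °C, secondary 1:2000 for 1 h, ECL chemiluminescence detection.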

[5] = system: HCT-116; test: cells; assay type: functional, cell-based; conditions: Homo sapiens, HCT-116, 120 h
[6] = system: HeLa; test: Antiproliferative activity against human HeLa cells harboring Mps1 I598F mutant assessed as change in Mps1 expression level by Western blot analysis; assay type: functional, cell-based
Procedure, shortened: as §1

[7] = system: HCT-116; test: Antiproliferative activity against human HCT-116 cells harboring Mps1 C604Y-B mutant assessed as change in Mps1 expression level by Western blot analysis; assay type: functional, cell-based
Procedure, shortened: as §1

[8] = system: HCT-116; test: Induction of mitotic arrest in human HCT-116 cells harboring Mps1 I531M mutant assessed as mitotic index at 200 to 400 nM incubated for 16 hrs in the presence of nocodazole; assay type: functional, cell-based; conditions: dose 200-400 nM
Procedure, shortened: (§2)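 About 10 000 cells per 96-well plated on day 0. On day 1, nocodazole (200 ng/ml) plus Cpd-5 at various concentrations added for 16 h. Fixed in 5% formaldehyde, stained for phospho-histone H3-Ser10 and DAPI, up to nine images per well (~3000 cells). Mitotic index = pH3S10-positive/DAPI-positive cells, normalized; three independent experiments.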

[9] = system: DLD-1; test: cells; assay type: functional, cell-based; conditions: Homo sapiens, DLD-1, 120 h
[10] = organism: Homo sapiens; test: Inhibition of recombinant Mps1 I598F mutant (unknown origin) assessed as KNL1 phosphorylation level incubated for 10 min by Western blot analysis
[11] = organism: Homo sapiens; test: Inhibition of recombinant Mps1 C604Y mutant (unknown origin) assessed as KNL1 phosphorylation level incubated for 10 min by Western blot analysis
[12] = system: HeLa; test: Inhibition of colony formation in human HeLa cells harboring Mps1 I598F mutant assessed as cell survival at 60 nM incubated for 14 days by crystal violet staining based colony formation assay; assay type: functional; conditions: time 14.0 day
Procedure, shortened: (§3)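 About 500–600 cells per 6-well plated on day 0, Cpd-5 added day 1 at 60 nM, colonies grown to day 14. Fixed 10 min in 96% methanol, stained with 0.1% crystal violet, scanned and analysed. Parental and drug-selected clones tested side by side.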

[13] = system: HeLa; test: Induction of mitotic arrest in human HeLa cells harboring Mps1-C604F mutant assessed as […] in average mitotic time with severe seggregation at 400 nM relative to control; assay type: functional
[14] = system: HeLa; test: Induction of mitotic arrest in human HeLa cells harboring Mps1-C604F mutant assessed as decrease in average mitotic time with most mild seggregation errors at 200 nM; assay type: functional, cell-based
[15] = system: U2OS; test: Induction of mitotic arrest in human U2OS cells harboring LAP-Mps1 I598F mutant assessed as maintain in checkpoint-dependent arrest at 100 nM incubated for 16 hrs in the presence of nocodazole; assay type: functional, cell-based
Procedure, shortened: as §2

[16] = system: U2OS; test: Induction of mitotic arrest in human U2OS cells harboring LAP-Mps1 C604Y mutant assessed as maintain in checkpoint-dependent arrest at 100 nM incubated for 16 hrs in the presence of nocodazole; assay type: functional, cell-based
Procedure, shortened: as §2

[17] = system: U2OS; test: Induction of mitotic arrest in human U2OS cells harboring LAP-Mps1 531M mutant assessed as maintain in checkpoint-dependent arrest at 100 nM incubated for 16 hrs in the presence of nocodazole; assay type: functional, cell-based
Procedure, shortened: as §2

[18] = organism: Homo sapiens; test: Inhibition of recombinant Mps1 531M mutant (unknown origin) assessed as KNL1 phosphorylation level incubated for 10 min by Western blot analysis
[19] = system: HeLa; test: Induction of mitotic arrest in human HeLa cells expressing histone H2B-YFP assessed as chromosome misalignment at 50 to 100 nM incubated for 16 hrs by time-lapse microscopy relative to control; assay type: functional; conditions: dose 50-100 nM
Procedure, shortened: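 HeLa H2B-YFP cells imaged live at 37 °C in L-15 after DMSO or 50/100 nM Cpd-5. Anaphases scored for missegregation as mild (up to 3 chromosomes) or severe (>3 chromosomes), 50 cells per condition.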

[20] = system: HeLa; test: Induction of mitotic arrest in human HeLa cells harboring Mps1-C604F mutant assessed as decrease in average mitotic time with mis seggregation at 200 nM relative to control; assay type: functional; design: scale not given: the % may be the effect or the level left
[21] = system: HCT-116; test: Induction of mitotic arrest in human HCT-116 cells harboring Mps1 C604Y mutant assessed as mitotic index at 200 to 400 nM incubated for 16 hrs in the presence of nocodazole; assay type: functional, cell-based; conditions: dose 200-400 nM
Procedure, shortened: as §2

[22] = system: HCT-116; test: Induction of mitotic arrest in human HCT-116 cells assessed as decrease in mitotic index at 30 nM incubated for 16 hrs; assay type: functional; design: scale not given: the % may be the effect or the level left
Procedure, shortened: as §2

[23] = system: HeLa; test: Inhibition of colony formation in human HeLa cells harboring Mps1 C604Y mutant at 80 nM incubated for 14 days in the presence of oligonucleotide by crystal violet staining based colony formation assay; assay type: functional, cell-based; conditions: time 14.0 day
Procedure, shortened: (§4)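 HeLa (1 × 10^6) transfected with mock, a 100-bp repair oligonucleotide alone, or oligonucleotide plus pX330 Cas9/Mps1-targeting gRNA. Selected with 80 nM Cpd-5 for 14 days in 10-cm plates, then stained with crystal violet.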

[24] = system: HCT-116; test: Inhibition of colony formation in human HCT-116 cells harboring Mps1 C604Y-B mutant assessed as cell survival at 60 nM incubated for 14 days by crystal violet staining based colony formation assay; assay type: functional; conditions: time 14.0 day
Procedure, shortened: as §3

[25] = system: HCT-116; test: Antiproliferative activity against human HCT-116 cells harboring Mps1 531M mutant assessed as change in Mps1 expression level by Western blot analysis; assay type: functional, cell-based
Procedure, shortened: as §1

[26] = system: HCT-116; test: Inhibition of colony formation in human HCT-116 cells harboring Mps1 C604Y-A mutant assessed as cell survival at 60 nM incubated for 14 days by crystal violet staining based colony formation assay; assay type: functional; conditions: time 14.0 day
Procedure, shortened: as §3

[27] = system: U2OS; test: cells; assay type: functional, cell-based; conditions: Homo sapiens, 120 h
[28] = system: HeLa; test: Inhibition of colony formation in human HeLa cells harboring Mps1 C604Y mutant at 80 nM incubated for 14 days in the presence of oligonucleotide and Cas9/gRNA by crystal violet staining based colony formation assay; assay type: functional, cell-based; conditions: time 14.0 day
Procedure, shortened: as §4

[29] = system: HCT-116; test: Inhibition of colony formation in human HCT-116 cells harboring Mps1 C604Y-B mutant assessed as cell survival incubated for 5 days crystal violet staining based colony formation assay; assay type: functional; conditions: HCT-116, 120 h
Procedure, shortened: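 Cells (~1500 per well, 96-well format) seeded day 0; inhibitor added day 1 over a range of concentrations; on day 6 fixed 10 min in 96% methanol, stained with 0.1% crystal violet, washed, scanned and quantified. Grown in DMEM with 6% FCS, penicillin-streptomycin, 2 mM L-glutamine. Survival relative to untreated; IC50 from curve fit, average of three independent experiments.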

[30] = system: HeLa; test: Induction of mitotic arrest in human HeLa cells assessed as depletion in KNL1 phosphorylation at 50 to 100 nM by immunostaining method; assay type: functional, cell-based; conditions: dose 50-100 nM
Procedure, shortened: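 HeLa cells given DMSO, 50 or 100 nM Cpd-5, immunostained for phospho-KNL1 (MELT13/17) and CREST, DNA with DAPI. Kinetochore ph-KNL1/CREST fluorescence intensity ratios from 200 kinetochores per condition.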

[31] = organism: Homo sapiens; test: Inhibition of recombinant Mps1 S611R mutant (unknown origin) assessed as KNL1 phosphorylation level incubated for 10 min by Western blot analysis
[32] = system: HeLa; test: Inhibition of colony formation in human HeLa cells harboring wild-type Mps1 assessed as cell survival at 60 nM incubated for 14 days by crystal violet staining based colony formation assay; assay type: functional; conditions: time 14.0 day
Procedure, shortened: as §3

[33] = system: HCT-116; test: Inhibition of colony formation in human HCT-116 cells harboring Mps1 531M mutant assessed as cell survival at 60 nM incubated for 14 days by crystal violet staining based colony formation assay; assay type: functional; conditions: time 14.0 day
Procedure, shortened: as §3

[34] = system: U2OS; test: Induction of mitotic arrest in human U2OS cells harboring LAP-Mps1 S611R mutant assessed as maintain in checkpoint-dependent arrest at 100 nM incubated for 16 hrs in the presence of nocodazole; assay type: functional, cell-based
Procedure, shortened: as §2

[35] = system: DLD-1; test: Induction of mitotic arrest in human DLD-1 cells assessed as decrease in mitotic index at 30 nM incubated for 16 hrs; assay type: functional; design: scale not given: the % may be the effect or the level left
Procedure, shortened: as §2

[36] = system: DLD-1; test: Inhibition of colony formation in human DLD-1 cells harboring Mps1 S611R mutant assessed as cell survival at 60 nM incubated for 14 days by crystal violet staining based colony formation assay; assay type: functional; conditions: time 14.0 day
Procedure, shortened: as §3

[37] = system: HCT-116; test: Inhibition of colony formation in human HCT-116 cells harboring wild-type Mps1 assessed as cell survival at 60 nM incubated for 14 days by crystal violet staining based colony formation assay; assay type: functional; conditions: time 14.0 day
Procedure, shortened: as §3

[38] = system: HeLa; test: Induction of mitotic arrest in human HeLa cells assessed as decrease in average mitotic time with severe seggregation errors at 100 nM relative to control; design: scale not given: the % may be the effect or the level left
[39] = system: HeLa; test: Induction of mitotic arrest in human HeLa cells expressing histone H2B-YFP assessed as initiating anaphase at 50 to 100 nM incubated for 16 hrs and measured within 15 min after nuclear envelope breakdown by time-lapse microscopy relative to control; assay type: functional; conditions: dose 50-100 nM, time 975 min, 16.25 h
Procedure, shortened: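 Live imaging of HeLa H2B-YFP cells in L-15 medium at 37 °C after DMSO or 50/100 nM Cpd-5, no nocodazole. Time from nuclear envelope breakdown to anaphase onset recorded for 50 cells per condition; cumulative anaphase-onset percentage and mean mitotic duration.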

[40] = system: HCT-116; test: Antiproliferative activity against human HCT-116 cells harboring Mps1 C604Y-A mutant assessed as change in Mps1 expression level by Western blot analysis; assay type: functional, cell-based
Procedure, shortened: as §1

[41] = system: DLD-1; test: Induction of mitotic arrest in human DLD-1 cells harboring Mps1 S611R mutant assessed as mitotic index at 200 to 400 nM incubated for 16 hrs in the presence of nocodazole; assay type: functional, cell-based; conditions: dose 200-400 nM
Procedure, shortened: as §2

[42] = system: U2OS; test: Inhibition of colony formation in human U2OS cells harboring wild-type LAP-Mps1 assessed as cell survival incubated for 5 days by crystal violet staining based colony formation assay; assay type: functional; conditions: 120 h
Procedure, shortened: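 Cells seeded at ~1500 per 96-well on day 0; inhibitor added on day 1 over a concentration range. On day 6, fixed 10 min in 96% methanol, stained with 0.1% crystal violet, scanned and quantified. Survival relative to untreated; IC50 from dose–response curves; mean of three independent experiments. Culture in DMEM with 6% FCS.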

IC50 [1]: 252 nM
IC50 [5]: 20.1 nM
IC50 [9]: 24.6 nM
inhibition [10]: Active
inhibition [11]: Active
inhibition [18]: Active
IC50 [27]: 20.6 nM
inhibition [31]: Active
SMILES: CCc1cccc(CC)c1NC(=O)c1nn(C)c2c1CCc1cnc(Nc3ccc(N4CCN(C)CC4)cc3OC)nc1-2
Activity [2]: inactive
Activity [3]: inactive
Activity [4]: inactive
Activity [6]: inactive
Activity [7]: inactive
Activity [8]: Active
inhibition [12]: Active
Activity [13]: 100%
Activity [14]: Active
Activity [15]: Active
Activity [16]: Active
Activity [17]: Active
Activity [19]: 100%
Activity [20]: 70%
Activity [21]: Active
Activity [22]: 60%
Activity [23]: Active
inhibition [24]: Active
Activity [25]: inactive
inhibition [26]: Active
Activity [28]: Active
IC50 [29]: 310 nM
Activity [30]: Active
inhibition [32]: inactive
inhibition [33]: Active
Activity [34]: Active
Activity [35]: 70%
inhibition [36]: Active
inhibition [37]: inactive
Activity [38]: 100%
Activity [39]: 100%
Activity [40]: inactive
Activity [41]: Active
IC50 [42]: 33.2 nM
